HNF4A DNA FP = change in binding of human HNF4A to DNA, primary screen, biochemical, fluorescence polarization, FITC-DNA; activity change, % at 10 µM; 1 h; 360,000 compounds, 0.3% hits; Hepatocyte nuclear factor 4-alpha (Homo sapiens), P41235; in the data active = activity change above about 30%, passing the limit was not always enough
Target sequence (P41235 whole entry, looked up): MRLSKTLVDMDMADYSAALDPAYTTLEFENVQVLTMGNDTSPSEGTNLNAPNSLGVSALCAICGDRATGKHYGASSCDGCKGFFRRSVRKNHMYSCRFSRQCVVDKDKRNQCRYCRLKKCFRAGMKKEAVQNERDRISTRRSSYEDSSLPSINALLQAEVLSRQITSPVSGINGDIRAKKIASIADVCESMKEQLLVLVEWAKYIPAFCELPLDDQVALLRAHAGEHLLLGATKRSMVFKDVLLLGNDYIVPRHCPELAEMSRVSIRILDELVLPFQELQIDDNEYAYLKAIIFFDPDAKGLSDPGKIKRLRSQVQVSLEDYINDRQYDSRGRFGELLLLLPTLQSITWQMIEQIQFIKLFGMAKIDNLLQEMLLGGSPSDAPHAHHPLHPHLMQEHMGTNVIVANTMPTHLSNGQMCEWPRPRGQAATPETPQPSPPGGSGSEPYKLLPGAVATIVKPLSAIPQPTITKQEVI
Rpn11 inh = Rpn11 (PSMD14) deubiquitinase inhibitors, primary screen, biochemical, fluorescence polarization, uHTS; inhibition, % at 20 µM; AID 588493, 2011; human 26S proteasome, Ub4-pepOG fluorescence polarization; 20S core pre-blocked with epoxomicin; 360,000 compounds, 0.59% hits;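 active = inhibition at 20 µM, scaled to each plate's controls, above about 33%, limit read from the data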
NadD block = inhibitors of S. aureus NadD, primary screen, biochemical, colorimetric, uHTS; Nicotinate-nucleotide adenylyltransferase NadD (Staphylococcus aureus N315); purified NadD enzyme, colorimetric absorbance read-out; inhibition, % at 20 µM; 360,000 compounds, 0.78% hits; AID 602399, 2012; in the data active = inhibition above about 26%
CSN deneddyl inh = inhibitors of CSN-mediated cullin deneddylation, primary screen, biochemical, fluorescence polarization, uHTS; COP9 signalosome complex subunit 5 (Homo sapiens), Q92905; Purified CSN, SCF-Nedd8-OG deneddylation; inhibition, % at 12.5 µM; 360,000 compounds, 0.38% hits; AID 651999, 2013;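 active = pattern-corrected inhibition above about 35%, with an unprinted fluorescence ratio check between 0.5 and 1.5, limit read from the data, passing the limit was not always enough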
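Test system: Human Csn5 produced in HEK293T cells | Compound: 12.5 µM single point | Times: 90 min, room temperature | Signal: Fluorescence polarization readout | Read-out basis: % inhibition of substrate cleavage by Csn5 | Controls: no-enzyme wells high, enzyme-with-substrate wells low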
PP1 counter = PP1-alpha phosphatase inhibitors, primary screen, counter-screen for PP5 inhibitor project, biochemical, fluorescence, OMFP substrate, single point. AID 2235, 2010. Serine/threonine-protein phosphatase PP1-alpha catalytic subunit (Homo sapiens), P62136. inhibition, % at 6.7 µM. purified PP1alpha. 320,000 compounds, 0.9% hits;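 active = inhibition above the mean inhibition of all tested compounds plus 3 SD, computed separately for each screening campaign, cut at about 15% in these data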
TPT1 inhibitor = Candida albicans TPT1 enzyme inhibitors, primary screen, biochemical, fluorescence polarization. inhibition, % at 5 µM. AID 1962, 2009. 300,000 compounds, 0.81% hits. recombinant caTPT1, FP RNA substrate dephosphorylation. tRNA 2'-phosphotransferase TPT1 (Candida albicans SC5314);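 active = inhibition above the mean of all tested compounds plus 3 SD, set per screening campaign, cut at about 24% in these data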
Large screens that a line does not name were inactive. Rows were chosen to be rich in hits. Some 2.7% of all compounds tested hit in one or more screens of this group.

COC1=CC(=O)C(O)=C(CCCCCCC/C=C/CCCCCCCC2=C(O)C(=O)C=C(OC)C2=O)C1=O	NadD block 50.6
CC(=O)c1cccc(NC(=O)c2cccc3c(-c4cnn(C)c4)coc23)c1	none (no result: PP1 counter, TPT1 inhibitor)
COc1ccc(-c2nc3cc(NC(=O)Cc4ccc(OC)c(OC)c4)ccc3o2)cc1	CSN deneddyl inh 43
COCCCN1C(=O)C(CC(=O)NCCCN(C)C)CC(C(=O)N(C(C)C)C(C)C)=C1C (centres undefined)	none (no result: PP1 counter, TPT1 inhibitor)
c1ccc(Oc2ccc(-n3cnnn3)cc2)cc1	HNF4A DNA FP 57
NC(=O)c1nnn(Cc2cc(Cl)c(C(=O)c3ccc(Cl)cc3)c(Cl)c2)c1N	none (no result: Rpn11 inh, PP1 counter, TPT1 inhibitor)
C=CCOc1cccc(C2C(C(=O)c3cc4ccccc4o3)=C(O)C(=O)N2c2cc(C)on2)c1 (centres undefined)	PP1 counter 28
CCOc1ccccc1CNC(=O)C1CCN(c2nnc(C)c3c(C)n(-c4ccc(C)cc4)nc23)CC1	none
C=CCn1c(=O)c(C(=O)Nc2ccccc2S(N)(=O)=O)c(O)c2ccccc21	CSN deneddyl inh 93.2
O=C(c1ccccc1)N1CCN(C(=O)c2ccccc2)c2ccccc21	none (no result: PP1 counter, TPT1 inhibitor)
COc1ccc(N/C=C/C(=O)c2ccccc2)cc1	none
CN(C)c1ccc(C=c2c3ccccc3n3c2cc(-c2ccc(Cl)cc2)[n+]3C)cc1	HNF4A DNA FP 50.4, NadD block 38.9 (no result: PP1 counter, TPT1 inhibitor)
O=c1cc(/C=C/c2c(F)cccc2Cl)[nH]c2ccccc12	Rpn11 inh 88.4
COc1ccc(-n2c(=O)c(CCC(=O)N3CCN(c4cccc(OC)c4)CC3)nc3ccccc32)cc1	none (no result: PP1 counter, TPT1 inhibitor)
Cc1ccc(NC(=O)C2CC(=O)N(c3ccc4c5c(cccc35)CC4)C2)cc1 (centres undefined)	CSN deneddyl inh 35
C=CCN1CC(C(=O)N2CCC(Cc3ccc(Cl)cc3)(C(=O)OCC)CC2)CC1=O (centres undefined)	HNF4A DNA FP 36
O=C(O)CP(=O)(O)O	none
CC(C)[C@H]1CN=C2N(C[C@H](C)NC(=O)CCC3CCCCC3)[C@H](Cc3ccc(O)cc3)CN21	CSN deneddyl inh 74.4
CCS(=O)(=O)C1=NN2C(=N)/C(=C\c3ccc(OCCOc4cccc(OC)c4)c(OC)c3)C(=O)N=C2S1	PP1 counter 16.1
O=C(CCCn1cncn1)N1CCCC(Nc2ccc(F)cc2)C1 (centres undefined)	none (no result: PP1 counter, TPT1 inhibitor)
Nc1nc(SCC(=O)c2cccs2)n[nH]1	HNF4A DNA FP 39
O=C1CC2C(CCC23OCCO3)c2ccc3ccccc3c21 (centres undefined)	none (no result: PP1 counter, TPT1 inhibitor)
CN1CCN(CC(=O)n2c3c(c4ccccc42)CCCC3)CC1	CSN deneddyl inh 39
CCOC(=O)c1sc2nc(C)nc(SCC(=O)N(C)C3CCS(=O)(=O)C3)c2c1C (centres undefined)	none
O=c1cc(CSc2nnnn2-c2ccccc2)nc(Nc2ccc(F)cc2)[nH]1	PP1 counter 15
C/C(=N\NC(=O)c1nnn(-c2nonc2N)c1C(C)C)c1cc(C)sc1C	none
CCOC1CCCc2oc(-c3ccc(OC)cc3)c(C#CCCO)c21 (centres undefined)	none (no result: Rpn11 inh, PP1 counter, TPT1 inhibitor)
CCN1CCc2c(sc(NC(=O)CN3C(=O)c4ccccc4C3=O)c2C(N)=O)C1	none
CCN1C(=O)C(=CC=CN(C)c2ccccc2)SC1=S	CSN deneddyl inh 63.9 (not shown: Rpn11 inh, PP1 counter, TPT1 inhibitor)
COc1ccc(C2C(C(=O)c3ccc(C)o3)=C(O)C(=O)N2Cc2ccco2)cc1OC (centres undefined)	none
Nc1cc(OC(=O)c2cccs2)nn1S(=O)(=O)c1ccccc1	PP1 counter 15
CC1CC(c2ccccc2)n2nc(NC(=O)CCc3ccccc3)nc2N1 (centres undefined)	PP1 counter 17.5
CNc1ccccc1C(=O)OCC(=O)N1CCc2ccccc2C1	none (no result: PP1 counter, TPT1 inhibitor)
C[C@@H](NC(=O)[C@@H]1CCCN1C(=O)[C@@H]1CCCN1C(=O)c1cccc2ccccc12)c1ccccc1	none (no result: Rpn11 inh, PP1 counter, TPT1 inhibitor)
CC[n+]1c(C)sc2c3ccsc3ccc21	none
Cc1nc2ccc(C(=O)NC(C)(C)C)cn2c1N(C)C(=O)CCc1ccccc1	none (no result: PP1 counter, TPT1 inhibitor)
O=C(COC(=O)Cc1ccsc1)NCc1ccc(Cl)cc1	none
O=C(N/N=C/c1cc([N+](=O)[O-])ccc1O)c1cccc(NC(=O)c2cccc(Cl)c2)c1	NadD block 63
CC1(C)S[C@@H]2[C@H](NC(=O)COc3ccccc3)C(=O)N2C1C(=O)OCc1cc2ccccc2n1S(=O)(=O)c1ccccc1 (some centres undefined)	PP1 counter 25 (no result: HNF4A DNA FP, Rpn11 inh, NadD block, CSN deneddyl inh)
O=C(Nc1nc(-c2ccccc2)nc2ccccc12)c1ccc(F)cc1	PP1 counter 16.2
CC(C)c1nc2sc3c(=S)nc[nH]c3c2c2c1CCC2	none
CCCCc1ccc(NC(=O)CN2C(=O)C3CCCCC3C2=O)cc1 (centres undefined)	none
Cc1ccc([C@@H]2C[C@H]3[C@@H](CN2S(=O)(=O)c2ccc(C)cc2)C(=O)C[C@@H](c2ccccc2F)N3S(=O)(=O)c2ccc(C)cc2)cc1	none (no result: PP1 counter, TPT1 inhibitor)
Cc1cc(N2C(=O)C(=O)/C(=C(/O)c3ccc(F)cc3)C2c2cccc(Br)c2)no1 (centres undefined)	PP1 counter 16.4
CC(C)C1Nc2ccc(C(=O)O)cc2C2C=CCC21 (centres undefined)	none
Cc1cc(Cl)ccc1NC(=O)CSc1nnc(Cc2cccs2)n1Cc1ccco1	HNF4A DNA FP 42
COc1ccc(N2CCN(C(=O)COC(=O)COc3cccc(C(F)(F)F)c3)CC2)cc1	none (no result: TPT1 inhibitor)
